{
  "source": "paper PMC8857066",
  "about": "(Bioorganic & medicinal chemistry letters, 2022)",
  "key": {"[1]": {"molecular_target": "T1, fluorescein-labeled WIL-FL LC dimer (WIL-FL*) (Homo sapiens, UniProt P01721, K101C)", "T1 sequence (P01721 20-117 K101C)": "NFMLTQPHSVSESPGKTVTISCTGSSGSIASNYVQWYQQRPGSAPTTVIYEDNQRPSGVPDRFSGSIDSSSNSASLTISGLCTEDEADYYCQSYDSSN", "settings": "previous study; cited from earlier work"}, "[2]": {"tested_on": "unlabeled WIL-FL LC dimer", "assay": "proteinase K sensitivity assay, single dose", "format": "biochemical, human", "settings": "10 μM stabilizer", "outline": "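Unlabelled WIL-FL LC dimer (2.5 μM) was treated with test compound (10 μM) and proteinase K (50 nM) for 2 h at 37 °C. Remaining intact dimer was quantified by size-exclusion chromatography. Fold protection is the fraction of dimer remaining with compound, corrected for residual dimer in the vehicle (1% DMSO) control. Mean of ≥3 independent replicates ± 1 SD.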"}, "[3]": {"molecular_target": "T1, fluorescein-labeled WIL-FL LC dimer (WIL-FL*)", "assay": "protease-coupled fluorescence polarization", "format": "biochemical"}, "[4]": {"molecular_target": "fluorescein-labeled WIL-FL* T46L/F49Y LC dimer (Homo sapiens, UniProt P01721, K101C/T66L)", "sequence (P01721 20-117 T66L/K101C)": "as the sequence (P01721 20-117 K101C) above, with T47L counted along it", "assay": "protease-coupled fluorescence polarization", "format": "biochemical", "settings": "for increased potency compared to stabilizer 1 in the PCFP assays (up to): highest ratio across the two PCFP assays (WIL-FL* and WIL-FL* T46L/F49Y)"}, "FL LC dimers": {"tested_on": "FL LC dimers", "settings": "cited from earlier work"}},
  "data": [
    {"smiles": "CCN(CC)c1ccc2c(C)c(CCOC(=O)NCc3ccccc3)c(=O)oc2c1", "note": "[2-(7-(diethylamino)-4-methyl-2-oxo-2H-chromen-3-yl)ethyl benzylcarbamate]", "values": [
      {"measurement": "improved potency compared to 1 in the PCFP assays", "setting": "[1]", "value": "more than ten-fold"}
    ]},
    {"smiles": "CCN(CC)c1ccc2c(C)c(CCC(=O)NCCc3cccnc3)c(=O)oc2c1", "note": "[Compound 11]", "values": [
      {"measurement": "increase in fold protection for unlabeled WIL-FL compared to stabilizer 1", "setting": "[2]", "value": 0.33},
      {"measurement": "potency increase for WIL-FL* compared to stabilizer 1", "setting": "[3]; ratio of EC50 values", "value": 2.6, "unit": "fold"},
      {"measurement": "potency increase for WIL-FL* T46L/F49Y compared to stabilizer 1", "setting": "[4]; ratio of EC50 values", "value": "two-fold"}
    ]},
    {"smiles": "CCN(CC)c1ccc2c(C)c(CCNC(=O)CCc3ccccc3)c(=O)oc2c1", "note": "[Compound 16]", "values": [
      {"measurement": "maximal fluorescence polarization compared to compound 1", "setting": "[3]; PCFP dose-response (Figure S3)", "value": "lower"}
    ]},
    {"smiles": "CCN(CC)c1ccc2c(C)c(CCNC(=O)NCc3ccc4ccccc4c3)c(=O)oc2c1", "note": "[Compound 23]", "values": [
      {"measurement": "increased potency compared to stabilizer 1 in the PCFP assays (up to)", "setting": "[4]", "value": "≤ 150", "unit": "fold"}
    ]},
    {"smiles": "CN(C)c1ccc2nc3ccc(=[N+](C)C)cc-3sc2c1", "note": "[methylene blue]", "values": [
      {"measurement": "stabilization of FL LC dimers", "setting": "FL LC dimers", "value": "do not stabilize FL LC dimers"}
    ]},
    {"smiles": "O=C(O)c1cc(/N=N/c2ccc(S(=O)(=O)Nc3ccccn3)cc2)ccc1O", "note": "[sulfasalazine]", "values": [
      {"measurement": "stabilization of FL LC dimers", "setting": "FL LC dimers", "value": "do not stabilize FL LC dimers"}
    ]},
    {"smiles": "CCN(CC)c1ccc2c(C)c(CCNC(=O)NCc3cccc(-c4c[nH]cn4)c3)c(=O)oc2c1", "note": "[Compound 21]", "values": [
      {"measurement": "increased potency compared to stabilizer 1 in the PCFP assays (up to)", "setting": "[4]", "value": "up to 56 fold"}
    ]}
  ]
}
